The values below come from ChEMBL document CHEMBL3992509, “Discovery of a Highly Potent, Selective, and Metabolically Stable Inhibitor of Receptor-Interacting Protein 1 (RIP1) for the Treatment of Systemic Inflammatory Response Syndrome” (J Med Chem, 2017).

In experiment [1] the target is T1, Receptor-interacting serine/threonine-protein kinase 1 (Homo sapiens, UniProt Q13546).
T1 sequence (Q13546 whole entry): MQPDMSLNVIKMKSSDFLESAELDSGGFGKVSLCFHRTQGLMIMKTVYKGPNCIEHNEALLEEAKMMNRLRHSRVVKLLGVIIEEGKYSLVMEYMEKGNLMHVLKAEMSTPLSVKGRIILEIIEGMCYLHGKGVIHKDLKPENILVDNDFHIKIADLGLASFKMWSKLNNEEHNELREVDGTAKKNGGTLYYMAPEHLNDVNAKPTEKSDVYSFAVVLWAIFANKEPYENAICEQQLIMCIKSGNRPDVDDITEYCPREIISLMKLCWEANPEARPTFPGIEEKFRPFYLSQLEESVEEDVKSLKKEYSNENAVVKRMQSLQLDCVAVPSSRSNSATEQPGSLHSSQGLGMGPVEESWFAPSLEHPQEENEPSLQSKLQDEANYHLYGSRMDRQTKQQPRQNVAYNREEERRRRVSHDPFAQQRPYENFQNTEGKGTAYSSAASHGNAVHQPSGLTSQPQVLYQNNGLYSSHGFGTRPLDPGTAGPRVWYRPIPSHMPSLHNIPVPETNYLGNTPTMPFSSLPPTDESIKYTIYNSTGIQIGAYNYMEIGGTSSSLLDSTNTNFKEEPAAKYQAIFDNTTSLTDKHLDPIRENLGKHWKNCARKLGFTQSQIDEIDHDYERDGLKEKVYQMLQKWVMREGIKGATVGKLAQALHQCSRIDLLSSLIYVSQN
In words: Inhibition of RIP1 (unknown origin) using MBP as substrate preincubated for 15 mins followed by MBP/ATP mixture addition measured after 90 mins by ADP-Glo kinase assay. A digest of the protocol:
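Recombinant RIP1 pre-incubated 15 min with compound or DMSO in 25 mM HEPES pH 7.2, 20 mM MgCl2, 12.5 mM MnCl2, 5 mM EGTA, 2 mM EDTA, 12.5 mM β-glycerol phosphate, 2 mM DTT. Reaction started with ATP (50 μM final) and MBP (20 μM final), run 90 min at room temperature. ADP-Glo luminescence read-out.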

The test system of experiment [2] is Mus musculus. In words: Protection against TNFalpha-induced multiorgan damage in C57BL/6J mouse assessed as inhibition of TNFalpha-induced increase in IL-1beta level at 0.3 to 3 mg/kg, ip pretreated for 17 mins followed by TNFalpha injection and subsequent compound treatment once in every 12 hrs measured after 12 hrs. Format: functional, organism-based. A digest of the protocol:
(§1)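 C57BL/6 mice given 4 μg mTNFα (~0.18 mg/kg) IV. Compound 0.3, 1, 3 mg/kg IP 17 min before and then every 12 h; vehicle controls. Blood taken 12 h and 24 h after TNFα. Assays: IL-6 and IL-1β; serum LDH, CK, AST, creatinine, BUN, amylase.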

The subject of experiment [3] is Mus musculus. In words: Protection against TNFalpha-induced multiorgan damage in C57BL/6J mouse assessed as inhibition of TNFalpha-induced increase in IL-6 level at 0.3 to 3 mg/kg, ip pretreated for 17 mins followed by TNFalpha injection and subsequent compound treatment once in every 12 hrs measured after 12 hrs. Format: functional, organism-based. In outline:
as §1

Experiment [4] has as its system Mus musculus. In words: Protection against TNFalpha-induced multiorgan damage in C57BL/6J mouse assessed as serum amylase level at 0.3 to 3 mg/kg, ip pretreated for 17 mins followed by TNFalpha injection and subsequent compound treatment once in every 12 hrs measured 24 hrs post TNFalpha injection. Format: functional, organism-based. A digest of the protocol: as §1

The source made the active and inactive calls. The calls are words filed in the database; no cut-off is given here.

Take `CCC(C)(C)C(=O)N(O)Cc1ccccc1`: the IC50 in experiment [1] worked out at 13 nM. Moreover, the inhibition result in the experiment on Mus musculus [2] and in the experiment on Mus musculus [3] was “Active” throughout. In the experiment with Mus musculus [4], the result was Active.
